The source of these data is PubChem BioAssay.

SMILES strings stand for the structures. The list shows a part of the results. Calls of active or inactive are those of the source.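 How the source made its calls, unless noted: active means potentiation averaged over duplicate wells exceeding buffer-only control mean by more than 3 SD; inactive means the rest.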

Sequence of Short transient receptor potential channel 6 (Mus musculus) (Q61143 whole entry, looked up): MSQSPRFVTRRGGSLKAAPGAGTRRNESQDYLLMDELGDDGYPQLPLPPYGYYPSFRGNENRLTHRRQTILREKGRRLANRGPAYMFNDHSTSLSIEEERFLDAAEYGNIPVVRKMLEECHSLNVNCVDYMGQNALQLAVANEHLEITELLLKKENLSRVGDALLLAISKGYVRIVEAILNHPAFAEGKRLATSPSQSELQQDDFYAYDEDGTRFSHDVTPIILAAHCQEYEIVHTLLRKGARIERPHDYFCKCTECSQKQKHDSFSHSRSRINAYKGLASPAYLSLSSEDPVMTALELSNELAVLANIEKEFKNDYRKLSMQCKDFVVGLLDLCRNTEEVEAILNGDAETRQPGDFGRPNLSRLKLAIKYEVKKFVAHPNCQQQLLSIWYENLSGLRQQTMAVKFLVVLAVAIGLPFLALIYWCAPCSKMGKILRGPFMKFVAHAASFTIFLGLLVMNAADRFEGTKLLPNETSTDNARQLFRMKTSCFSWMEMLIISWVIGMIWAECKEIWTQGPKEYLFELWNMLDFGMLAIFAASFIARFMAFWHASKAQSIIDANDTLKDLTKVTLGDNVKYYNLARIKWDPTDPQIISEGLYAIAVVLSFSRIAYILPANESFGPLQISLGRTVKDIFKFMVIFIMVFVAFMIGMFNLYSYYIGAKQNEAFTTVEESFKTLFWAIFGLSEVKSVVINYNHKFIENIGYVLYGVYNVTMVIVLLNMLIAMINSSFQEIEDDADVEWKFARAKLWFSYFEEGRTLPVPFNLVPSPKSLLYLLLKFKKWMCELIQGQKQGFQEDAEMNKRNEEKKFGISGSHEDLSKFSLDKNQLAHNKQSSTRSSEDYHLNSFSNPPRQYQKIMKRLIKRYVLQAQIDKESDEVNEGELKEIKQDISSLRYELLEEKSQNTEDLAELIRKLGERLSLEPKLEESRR
Sequence of Potassium voltage-gated channel subfamily KQT member 1 (Homo sapiens) (P51787 whole entry, looked up): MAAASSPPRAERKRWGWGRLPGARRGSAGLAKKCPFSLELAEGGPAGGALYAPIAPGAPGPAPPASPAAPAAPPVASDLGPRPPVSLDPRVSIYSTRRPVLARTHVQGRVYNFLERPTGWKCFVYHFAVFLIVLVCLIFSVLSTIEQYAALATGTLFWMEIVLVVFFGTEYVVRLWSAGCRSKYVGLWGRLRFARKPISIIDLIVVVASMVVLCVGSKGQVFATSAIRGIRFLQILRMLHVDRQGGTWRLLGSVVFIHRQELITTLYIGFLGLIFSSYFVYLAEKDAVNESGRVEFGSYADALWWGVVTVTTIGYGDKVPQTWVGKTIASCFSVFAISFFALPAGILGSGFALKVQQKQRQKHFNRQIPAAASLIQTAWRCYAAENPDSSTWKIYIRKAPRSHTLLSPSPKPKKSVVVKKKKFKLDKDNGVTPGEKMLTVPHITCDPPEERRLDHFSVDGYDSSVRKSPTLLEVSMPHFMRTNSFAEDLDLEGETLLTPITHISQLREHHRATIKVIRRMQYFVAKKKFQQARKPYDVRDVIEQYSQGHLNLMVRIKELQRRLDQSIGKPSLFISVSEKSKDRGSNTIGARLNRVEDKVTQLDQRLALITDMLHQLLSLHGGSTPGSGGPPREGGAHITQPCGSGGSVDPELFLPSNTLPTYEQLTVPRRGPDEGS

The target in the first assay is Potassium voltage-gated channel subfamily KQT member 2 (Rattus norvegicus) (UniProt O88943). In words: potentiators of retigabine-insensitive KCNQ2 W236L, mechanism study for KCNQ2 potentiator project, cell-based, rat KCNQ2 W236L, CHO, automated patch clamp (AID 2558;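 active means current increase at least 3 SD of the untreated controls above them in both duplicate recordings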). To be noted: at 25 µM; outcome: automated patch clamp current. A general note: Patch clamp records ionic current or voltage across a cell membrane.
Sequence of Potassium voltage-gated channel subfamily KQT member 2 (Rattus norvegicus) (O88943 whole entry W236L, looked up): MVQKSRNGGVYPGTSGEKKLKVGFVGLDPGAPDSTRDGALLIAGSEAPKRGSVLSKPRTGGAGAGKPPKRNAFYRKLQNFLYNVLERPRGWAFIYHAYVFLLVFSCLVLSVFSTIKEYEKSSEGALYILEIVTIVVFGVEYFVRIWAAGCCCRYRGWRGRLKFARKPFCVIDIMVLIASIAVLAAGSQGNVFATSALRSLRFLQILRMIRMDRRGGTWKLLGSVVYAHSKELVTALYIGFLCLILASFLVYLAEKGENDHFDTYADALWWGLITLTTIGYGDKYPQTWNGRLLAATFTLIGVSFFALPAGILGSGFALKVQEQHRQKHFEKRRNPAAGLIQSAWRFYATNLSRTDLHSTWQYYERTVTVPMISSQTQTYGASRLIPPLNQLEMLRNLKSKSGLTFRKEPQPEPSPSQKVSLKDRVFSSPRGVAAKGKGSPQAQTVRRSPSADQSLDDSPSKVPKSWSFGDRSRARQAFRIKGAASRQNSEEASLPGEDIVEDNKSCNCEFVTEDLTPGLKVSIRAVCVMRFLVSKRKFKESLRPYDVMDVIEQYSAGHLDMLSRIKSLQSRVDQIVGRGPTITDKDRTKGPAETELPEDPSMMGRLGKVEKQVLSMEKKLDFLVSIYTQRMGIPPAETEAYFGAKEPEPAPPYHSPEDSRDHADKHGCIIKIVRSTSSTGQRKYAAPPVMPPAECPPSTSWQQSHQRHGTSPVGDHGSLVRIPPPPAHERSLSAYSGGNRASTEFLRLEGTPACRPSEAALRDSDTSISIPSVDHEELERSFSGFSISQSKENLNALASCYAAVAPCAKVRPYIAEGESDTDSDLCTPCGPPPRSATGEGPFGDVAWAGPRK
On to `CCn1c2ccccc2c2cc(NC(=O)CNC)ccc21`, for which the result was inactive.

Turning to `CCC1(C)Cc2c(sc3nnn(CC(=O)Nc4ccc(Cl)cc4)c(=O)c23)CO1` (centres undefined), the outcome was inactive.

Take `N#Cc1c(-c2ccccc2)nc(SCc2cccc(C(F)(F)F)c2)[nH]c1=O`: the outcome was inactive.

`CCOC(=O)c1sc(=S)n2c1[nH]c(=O)c1ccc(C(=O)OC)cc12`: the outcome was inactive.

For the compound `CCOC(=O)c1c(NC(=S)NC)sc2c1CCCC2`, the outcome was inactive.

Turning to `Cc1ccc(/C=N/NC(=O)c2cc3ccccc3cc2O)o1`, the outcome was inactive.

As for `CCN(CC(=O)NC(=O)NCc1ccccc1)Cc1nc2ccccc2c(=O)[nH]1`, the outcome was inactive.

In the case of `CSc1nnc(NC(=O)c2nc(S(=O)(=O)Cc3ccc(C)cc3)ncc2Cl)s1`, the current increase over 3SD of negative controls (%), active compounds read high is 23.1% (active).

For `FC(F)(F)c1cccc(NC(=S)Nc2cccc(Cl)c2)c1`, the result was inactive.

On to `CCc1ccc(NC(=O)C(=O)NNC(=O)c2cccs2)cc1`, for which the result was inactive.

Regarding `Cc1[nH]n(-c2cccc(Cl)c2)c(=O)c1/C=N/n1c(C)nc2ccccc2c1=O`, the result was inactive.

Regarding `CC1=C/C(=N\OS(=O)(=O)c2ccccc2)C=CC1=O`, the outcome was inactive.

As to `O=C(NCc1ccc2c(c1)OCO2)C12CC3CC(CC(C3)C1)C2`, the outcome was inactive.

The target in another assay is Short transient receptor potential channel 4 (Mus musculus) (UniProt Q9QUQ5). In words: mouse TRPC4 membrane potential modulation by TRPC6 hits, confirmation, selectivity assay for TRPC6 inhibitor project, cell-based, second specificity screen, HEK293 TRPC4/mu-opioid (AID 2776;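 active means compounds whose fluorescence signal differed from control wells by over 3 SD, either direction, in both duplicate plates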). To be noted: HEK293 TRPC4/MOR, membrane potential dye fluorescence, at 10 µM, channel activated by saturating DAMGO dose; active compounds read high.
Sequence of Short transient receptor potential channel 4 (Mus musculus) (Q9QUQ5 whole entry, looked up): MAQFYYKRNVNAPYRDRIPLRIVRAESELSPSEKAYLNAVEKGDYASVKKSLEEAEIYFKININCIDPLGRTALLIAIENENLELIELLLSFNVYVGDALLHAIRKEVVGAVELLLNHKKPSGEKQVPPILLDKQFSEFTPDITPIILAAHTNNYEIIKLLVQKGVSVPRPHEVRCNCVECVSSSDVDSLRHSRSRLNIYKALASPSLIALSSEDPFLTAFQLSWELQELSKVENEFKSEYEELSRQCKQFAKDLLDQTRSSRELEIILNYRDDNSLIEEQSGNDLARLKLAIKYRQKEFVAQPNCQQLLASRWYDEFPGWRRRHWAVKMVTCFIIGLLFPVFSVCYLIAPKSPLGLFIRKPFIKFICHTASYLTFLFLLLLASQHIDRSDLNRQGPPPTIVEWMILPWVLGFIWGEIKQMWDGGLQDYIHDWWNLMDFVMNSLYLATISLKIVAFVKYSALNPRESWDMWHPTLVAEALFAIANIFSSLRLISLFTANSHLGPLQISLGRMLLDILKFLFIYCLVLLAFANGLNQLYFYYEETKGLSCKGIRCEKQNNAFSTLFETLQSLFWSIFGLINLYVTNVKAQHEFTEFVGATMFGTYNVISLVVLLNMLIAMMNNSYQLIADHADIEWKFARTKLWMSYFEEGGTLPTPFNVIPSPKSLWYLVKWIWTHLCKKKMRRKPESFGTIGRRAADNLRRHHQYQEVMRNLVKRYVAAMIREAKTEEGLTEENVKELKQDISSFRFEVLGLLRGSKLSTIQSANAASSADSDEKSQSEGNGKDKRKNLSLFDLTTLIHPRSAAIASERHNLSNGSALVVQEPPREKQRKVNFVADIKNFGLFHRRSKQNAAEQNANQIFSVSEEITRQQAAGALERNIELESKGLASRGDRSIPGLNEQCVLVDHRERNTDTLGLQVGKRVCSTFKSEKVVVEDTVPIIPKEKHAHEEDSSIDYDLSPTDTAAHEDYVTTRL
Regarding `O=C(NC(Nc1nc2ccc([N+](=O)[O-])cc2s1)(C(F)(F)F)C(F)(F)F)c1ccccc1`, the inhibition (in general, the percentage by which the read-out fell short of the control) is 45% (active).

`Cc1ccc2nc(C)c3c(c2c1)N(c1ccccc1)CC3`: the inhibition was 32% (active).

For the compound `Cc1cc2oc3ccc(NCCC4CCCN4C)cc3c(=O)c2cc1C` (centres undefined), the inhibition is 63% (active).

With `N=c1c2c(-c3ccccc3)c(-c3ccccc3)n(Cc3ccccc3)c2ncn1CCCO`, the compound was called inactive.

The next assay deals with transient receptor potential cation channel C4 (TRPC4), mouse. In words: mouse TRPC4 modulation by TRPC6 hits, confirmation, selectivity assay for TRPC6 inhibitor project, cell-based, HEK293 TRPC4/mu-opioid, membrane potential dye (AID 2777;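 active means rise or fall in signal beyond 3 SD of buffer-only wells in both replicate plates, either sign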;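 further: integrated kinetic ratio of fluorescence range over baseline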). Particulars: membrane potential fluorescence, at 10 µM.
As for `O=C(NC(Nc1nc2ccc([N+](=O)[O-])cc2s1)(C(F)(F)F)C(F)(F)F)c1ccccc1`, the activity change, negative = inhibition is 60.8% (active).

Consider `Cc1ccc2nc(C)c3c(c2c1)N(c1ccccc1)CC3`, for which the compound was called inactive.

In the case of `Cc1cc2oc3ccc(NCCC4CCCN4C)cc3c(=O)c2cc1C` (centres undefined), the activity change, negative = inhibition was 8.34% (active).

Regarding `N=c1c2c(-c3ccccc3)c(-c3ccccc3)n(Cc3ccccc3)c2ncn1CCCO`, the compound was called inactive.

Test system in another assay: not listed separately
In words: nonspecific membrane potential effects, parental HEK293, confirmation, counter-screen for TRPC6 inhibitor project, cell-based, second counter screen (AID 2779;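 active means membrane potential signal moving either way by over 3 SD of the maximum-effect control, in both duplicate plates, meaning non-specific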). To be noted: parental HEK293 membrane potential dye fluorescence; at 10 µM; maximal acetylcholine challenge after compound addition.
Take `O=C(NC(Nc1nc2ccc([N+](=O)[O-])cc2s1)(C(F)(F)F)C(F)(F)F)c1ccccc1`: the result was inactive.

`Cc1ccc2nc(C)c3c(c2c1)N(c1ccccc1)CC3`: the result was inactive.

With `Cc1cc2oc3ccc(NCCC4CCCN4C)cc3c(=O)c2cc1C` (centres undefined), the result was inactive.

With `N=c1c2c(-c3ccccc3)c(-c3ccccc3)n(Cc3ccccc3)c2ncn1CCCO`, the outcome was inactive.

Test system in the next assay: not listed separately
Nature of the assay: membrane potential modulation in parental HEK293, confirmation, counter-screen for TRPC6 inhibitor project, cell-based (AID 2780;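 active means membrane potential signal shifting up or down by more than 3 SD of buffer-only wells, on both duplicate plates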;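 on membrane potential signal change: plate controls were buffer EC0 wells for no effect and acetylcholine ECmax wells for full effect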). Particulars: parental HEK293 membrane potential dye fluorescence; at 10 µM.
Take `O=C(NC(Nc1nc2ccc([N+](=O)[O-])cc2s1)(C(F)(F)F)C(F)(F)F)c1ccccc1`: the membrane potential signal change was 36.6% (active).

Take `Cc1ccc2nc(C)c3c(c2c1)N(c1ccccc1)CC3`: the membrane potential signal change is -212% (active).

Take `Cc1cc2oc3ccc(NCCC4CCCN4C)cc3c(=O)c2cc1C` (centres undefined): the membrane potential signal change was 5.47% (active).

On to `N=c1c2c(-c3ccccc3)c(-c3ccccc3)n(Cc3ccccc3)c2ncn1CCCO`, for which the result was inactive.

The next assay has as its target Short transient receptor potential channel 6 (Mus musculus) (UniProt Q61143). Nature of the assay: mouse TRPC6 channel inhibitors, confirmation, HEK293 cells, membrane potential dye, duplicate (AID 488960;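 active means fluorescence ratio falls more than 5 SD below the full-stimulation control mean, in both duplicate runs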;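 on inhibition: integrated fluorescence ratio of peak minus minimum over baseline after agonist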). To be noted: ACh-evoked depolarization, at 10 µM; active compounds read high.
Take `O=C(NC(Nc1nc2ccc([N+](=O)[O-])cc2s1)(C(F)(F)F)C(F)(F)F)c1ccccc1`: the inhibition was 93.7% (active).

Consider `Cc1ccc2nc(C)c3c(c2c1)N(c1ccccc1)CC3`, for which the outcome was inactive.

As for `Cc1cc2oc3ccc(NCCC4CCCN4C)cc3c(=O)c2cc1C` (centres undefined), the outcome was inactive.

On to `N=c1c2c(-c3ccccc3)c(-c3ccccc3)n(Cc3ccccc3)c2ncn1CCCO`, for which the outcome was inactive.

Another assay shares this target. In words: mouse TRPC6 channel activators, confirmation, HEK293 cells, membrane potential dye, duplicate (AID 488961;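 active means ratio signal rise beyond 5 SD above unstimulated control wells' mean, seen in both duplicate runs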). To be noted: HEK293-TRPC6 membrane potential dye fluorescence, FDSS, at 10 µM; active compounds read high.
Take `Cc1ccc2nc(C)c3c(c2c1)N(c1ccccc1)CC3`: the call was inactive.

`Cc1cc2oc3ccc(NCCC4CCCN4C)cc3c(=O)c2cc1C` (centres undefined): the result was inactive.

With `N=c1c2c(-c3ccccc3)c(-c3ccccc3)n(Cc3ccccc3)c2ncn1CCCO`, the outcome was inactive.

Test system in a further assay: not listed separately
In words: thallium flux activation in parental CHO cells, counter-screen for KCNQ1 potentiator project (AID 493006;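 active means duplicate-averaged activation above buffer control mean plus 5 SD of those controls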). To be noted: parental CHO-K1 cells, FluxOR thallium flux, at 10 µM; active compounds read high. The method, boiled down: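 Test system: parental CHO-K1 cells, FluxOR dye-loaded / Probe or stimulus: potassium plus thallium depolarizing stimulus, 5x stock 12.5 mM K2SO4, Tl2SO4 / Timing: overnight 37 °C plating, 90 min dye, 20 min dark compound / Measured by: kinetic thallium-flux fluorescence / Read-out: max-minus-min fluorescence over baseline, percent of buffer-to-R-L3 span / Benchmarks: buffer and R-L3 controls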
Background: A counterscreen serves to expose hits that act by an unwanted route or on another target.
Turning to `CCC1(C)Cc2c(sc3[nH]c(=S)n(Cc4ccccc4)c(=O)c23)CO1` (centres undefined), the activation is 294% (active).

Take `Cc1cccc(NC(=S)NC(=O)c2ccc(Br)o2)c1`: the activation was 204% (active).

As for `CS(=O)(=O)c1sc(C(=O)NC(=S)Nc2ccc(OC(F)(F)F)cc2)c2c1C=CCC2`, the outcome was inactive.

In the case of `Oc1c(Cl)cc(Cl)cc1/C=N/c1ncn[nH]1`, the activation is 232% (active).

Regarding `CCn1c(O)c(N=NC2=NC(=O)CS2)c2cc(C)ccc21`, the activation is 244% (active).

Consider `Cc1[nH][nH]c(=O)c1C(c1ccc(-c2ccc(Cl)cc2)o1)c1c(C)[nH][nH]c1=O`, for which the result was inactive.

For `CCn1c(=S)[nH]c2sc3c(c2c1=O)CCCCC3`, the activation was 516% (active).

For `CCn1c2ccccc2c2cc(NC(=O)CNC)ccc21`, the result was inactive.

On to `CCOC(=O)c1sc(=S)n2c1[nH]c(=O)c1ccc(C(=O)OC)cc12`, for which the activation is 383% (active).

For the compound `CCOC(=O)c1c(NC(=S)NC)sc2c1CCCC2`, the activation is 318% (active).

For `Cc1ccc(/C=N/NC(=O)c2cc3ccccc3cc2O)o1`, the activation is 482% (active).

In the case of `CCc1ccc(NC(=O)C(=O)NNC(=O)c2cccs2)cc1`, the activation is 360% (active).

Regarding `CCn1cc(CN2CCC(C(=O)Nc3cccc(-c4cccc(Cl)c4)c3)CC2)cn1`, the result was inactive.

With `CC1=C/C(=N\OS(=O)(=O)c2ccccc2)C=CC1=O`, the result was inactive.

In another assay the target is Potassium voltage-gated channel subfamily KQT member 1 (Homo sapiens) (UniProt P51787). In words: KCNQ1 potassium channel potentiators, confirmation, FluxOR thallium flux, CHO cells, duplicates (AID 493007).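 On outcome: cells depolarized by a potassium plus thallium sulfate stimulus after compound.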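 On potentiation: 0% = buffer-only wells and 100% = R-L3 activator control.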 Particulars: KCNQ1 cell line, FluxOR thallium flux fluorescence, at 10 µM; active compounds read high, % of reference activator effect, buffer zero. The method, boiled down: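 Assay system: CHO cells carrying KCNQ1 | Controls: Buffer and R-L3 controls | Schedule: FluxOR dye loading 90 min, compound exposure 20 min, room temperature | Read-out: Baseline-normalized fluorescence change, percent of buffer-to-R-L3 range | Replicates: Each compound tested in duplicate | Technique: Kinetic thallium influx fluorescence with FluxOR dye, 10 s baseline, 110 s post-stimulus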
In the case of `CCC1(C)Cc2c(sc3[nH]c(=S)n(Cc4ccccc4)c(=O)c23)CO1` (centres undefined), the potentiation is 190% (active).

With `Cc1cccc(NC(=S)NC(=O)c2ccc(Br)o2)c1`, the potentiation was 72% (active).

For `CS(=O)(=O)c1sc(C(=O)NC(=S)Nc2ccc(OC(F)(F)F)cc2)c2c1C=CCC2`, the potentiation is 92% (active).

As to `Oc1c(Cl)cc(Cl)cc1/C=N/c1ncn[nH]1`, the potentiation is 41.5% (active).

Consider `CCn1c(O)c(N=NC2=NC(=O)CS2)c2cc(C)ccc21`, for which the potentiation was 112% (active).

Turning to `Cc1[nH][nH]c(=O)c1C(c1ccc(-c2ccc(Cl)cc2)o1)c1c(C)[nH][nH]c1=O`, the potentiation was 27.5% (active).

As to `CCn1c(=S)[nH]c2sc3c(c2c1=O)CCCCC3`, the potentiation is 258% (active).

As for `CCn1c2ccccc2c2cc(NC(=O)CNC)ccc21`, the result was inactive.

As to `CCOC(=O)c1sc(=S)n2c1[nH]c(=O)c1ccc(C(=O)OC)cc12`, the potentiation was 108% (active).

For `CCOC(=O)c1c(NC(=S)NC)sc2c1CCCC2`, the potentiation is 73% (active).

Regarding `Cc1ccc(/C=N/NC(=O)c2cc3ccccc3cc2O)o1`, the potentiation is 140% (active).

As to `CCc1ccc(NC(=O)C(=O)NNC(=O)c2cccs2)cc1`, the potentiation is 159% (active).

As for `CCn1cc(CN2CCC(C(=O)Nc3cccc(-c4cccc(Cl)c4)c3)CC2)cn1`, the result was inactive.

As for `CC1=C/C(=N\OS(=O)(=O)c2ccccc2)C=CC1=O`, the outcome was inactive.
